The values that follow come from ChEMBL document CHEMBL1140080, “Adamantyl-substituted retinoid-derived molecules that interact with the orphan nuclear receptor small heterodimer partner: effects of replacing the 1-adamantyl or hydroxyl group on inhibition of cancer cell growth, induction of cancer cell apoptosis, and inhibition of SRC homology 2 …” (J Med Chem, 2008).

A short description of data set [1]: Induction of apoptosis in human HL60R cells at 0.1 uM after 24 hrs by acridine orange staining. Type of data set: functional. The gist of the method:
(§1)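 KG-1, HL-60R (24 h) or MDA-MB-231 (96 h) cells in 5% FBS medium attached overnight, then were treated with analogue in Me2SO or vehicle (final 0.1% Me2SO). Apoptotic cells were scored by acridine orange staining on at least three replicates. Tested concentrations were 0.1–5.0 μM, plus 25 μM for KG-1.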

Data set [2] is described as follows: Induction of apoptosis in human HL60R cells at 1.0 uM after 24 hrs by acridine orange staining. Type of data set: functional. The method in brief: as §1
Data set [3] is described as follows: Growth inhibition of HMVE cells after 72 hrs by alamar blue method. Type of data set: cell-based. The note with it: Homo sapiens. On the technique in general: Resazurin is reduced to fluorescent resorufin, in cell work by metabolically active cells.
Data set [4] can be described thus: Growth inhibition of HMVE cells at 0.5 uM after 72 hrs by alamar blue method. Type of data set: cell-based. The settings on record: human; for inhibition at 72 h, 0.5 µM: HMVE cells, read-out: GI.
In data set [5] the test system is MDA-MB-231. The data set is described as follows: Induction of apoptosis in human MDA-MB-231 cells at 1.0 uM after 96 hrs by acridine orange staining. Type of data set: functional. The gist of the method: as §1
The subject of data set [6] is MDA-MB-231. The data set is described as follows: Induction of apoptosis in human MDA-MB-231 cells at 2.0 uM after 96 hrs by acridine orange staining. Type of data set: functional. The gist of the method:
as §1

Where only a bound is given, the exact number is not on record here.

Broadly, the IC50 is the concentration that inhibits the measured activity by half. Take `O=C(O)c1ccc2cc(-c3ccc(O)c(C4C5CC6CC(C5)CC4C6)c3)ccc2c1` (configuration not stated): the Activity in data set [1] and in data set [2] was 0% in each case. This compound had an IC50 in data set [3] above 500 nM. Moreover, the inhibition at 72 h, 0.5 µM in data set [4] is 35%.

For the compound `Cc1c(-c2ccc(O)c(-c3ccc4c(c3)C(C)(C)CCC4(C)C)c2)ccc2cc(C(=O)O)ccc12`, the Activity in data set [1] and in data set [2] was 0% in each case. Besides, the concentration for half-maximal inhibition (IC50) in data set [3] is 600 nM. In addition, the inhibition at 72 h, 0.5 µM in data set [4] was found to be 60%.

As for `O=C(O)c1ccc2cc(-c3cc(O)c(O)c(C45CC6CC(CC(C6)C4)C5)c3)ccc2c1`, the Activity in data set [5] amounted to 0%.

As for `CC1(C)CCC(C)(C)c2cc(-c3ccc4cc(C(=O)O)ccc4c3)c(CO)cc21`, the Activity in data set [5] is given as 0%.

As to `Cc1cc(C)c(-c2cc(-c3ccc4cc(C(=O)O)ccc4c3C)ccc2O)c(C)c1`, the Activity in data set [1] and in data set [2] was 0% each time. This compound returned an IC50 in data set [3] above 500 nM. The inhibition at 72 h, 0.5 µM in data set [4] was found to be 17%.

The compound `O=C(O)c1ccc2cc(-c3cc(O)cc(C45CC6CC(CC(C6)C4)C5)c3)ccc2c1` had an Activity in data set [5] of 0%.

The compound `CC(C)(C)c1cc(-c2ccc3cc(C(=O)O)ccc3c2)ccc1O` displayed an IC50 in data set [3] above 500 nM. Further, the inhibition at 72 h, 0.5 µM in data set [4] was determined as 10%.

Compound `O=C(O)c1ccc2cc(-c3cc(C45CC6CC(CC(C6)C4)C5)ccc3O)ccc2c1` yielded an Activity in data set [5] of 0%.

On to `COc1ccc(C23CC4CC(CC(C4)C2)C3)cc1-c1ccc2cc(C(=O)O)ccc2c1`, for which, in data set [2], the Activity came out at 0%.

`COc1cc(-c2ccc3cc(C(=O)O)ccc3c2)ccc1C12CC3CC(CC(C3)C1)C2` showed an Activity in data set [2] of 0%.

The compound `O=C(O)c1ccc2cc(-c3ccc(O)c([C@@H]4CC[C@@H]5CCCC[C@H]5C4)c3)ccc2c1` returned an Activity in data set [2] of 0%. For the same compound, in data set [3], the IC50 is above 500 nM. In data set [4], the inhibition at 72 h, 0.5 µM amounted to 0%.

In data set [2], `CC1(C)CCC(C)(C)c2cc(-c3cc(-c4ccc(/C=C/C(=O)O)cc4)ccc3O)ccc21` displayed an Activity of 0%.

As to `CC1C2(c3cc(-c4ccc(/C=C/C(=O)O)cc4)ccc3O)CCC(C2)C1(C)C` (configuration not stated), the Activity in data set [1] and in data set [2] was 2% in each case. The half-inhibitory concentration (IC50) in data set [3] is above 500 nM. In addition, the growth inhibition (GI) in data set [4] (hmve, 72 h, 0.5 µM) is 40%.

For `O=C(O)c1ccc2cc(-c3ccc(O)c(C45CC6CC(CC(C6)C4)C5)c3)ccc2c1` [O-DEMETHYLATED ADAPALENE], the Activity in data set [1] came to 73%; in data set [2] it was 98%; in data set [5], 26%; in data set [6], 46%.

In data set [5], `COc1cc(-c2ccc3cc(C(=O)O)ccc3c2)cc(C23CC4CC(CC(C4)C2)C3)c1` displayed an Activity of 20%.

As to `O=C(O)c1ccc2cc(-c3ccc(O)c([C@H]4CCC5CCCC[C@H]5C4)c3)ccc2c1` (some centres not stated), in data set [2], the Activity was found to be 0%.

In the case of `COc1ccc(-c2ccc3cc(C(=O)O)ccc3c2)cc1C12CC3CC(CC(C3)C1)C2`, the Activity in data set [1] stood at 3%; in data set [2], 95%.

As to `CC(C)=CCC/C(C)=C\Cc1cc(-c2ccc3cc(C(=O)O)ccc3c2)ccc1O`, the Activity in data set [2] was 0%.

Regarding `CC(c1cc(-c2ccc3cc(C(=O)O)ccc3c2)ccc1O)C12CC3CC(CC(C3)C1)C2` (configuration not stated), the Activity in data set [2] is 0%. The compound also displayed an IC50 in data set [3] above 500 nM. Further, in data set [4], the inhibition at 72 h, 0.5 µM was found to be 30%.

In the case of `COc1cc(-c2ccc3cc(C(=O)O)ccc3c2)cc(C23CC4CC(CC(C4)C2)C3)c1O`, in data set [5], the Activity was determined as 0%.

`COCCOCOc1ccc(-c2ccc3cc(C(=O)O)ccc3c2)cc1C12CC3CC(CC(C3)C1)C2` returned an Activity in data set [2] of 21%.

Compound `O=C(O)c1ccc2cc(-c3ccc(O)c([C@@H]4CCC[C@H]5CCCCC54)c3)ccc2c1` (some centres not stated) displayed an Activity in data set [2] of 0%. Besides, the IC50 in data set [3] is above 500 nM. Besides, the inhibition at 72 h, 0.5 µM in data set [4] came out at 10%.

`CCCCC[C@@H]1CC2(c3cc(-c4ccc(/C=C/C(=O)O)cc4)ccc3O)CCC1CC2`: the Activity in data set [1] and in data set [2] was 0% in each case.
